As usually defined, the inhibition is the relative decrease from the control value, in per cent. For orientation: Ki means a dissociation constant, usually derived from enzyme kinetics or from competition with a known ligand. A low value points to a stronger hold on the target.

This passage reports inhibition and Ki results from PMC10527666 (Molecular imaging and biology, 2023).

The target in assay [1] is T1, α-synuclein fibrils (Homo sapiens, UniProt P37840). In words: Compound screening, 1-point inhibition of [^3H]BF2846 binding. The conditions noted are these: read-out: % Inhibition [^3H]BF-2846. Put shortly: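 Human α-synuclein (C-terminal intein fusion, expressed in E. coli BL21(DE3), purified, quantified by A280) was fibrillised. Fibrils at 100 nM were incubated with 100 nM test compound and 3 nM [³H]BF2846 in 50 mM Tris-HCl pH 7.4, 1 h at 37 °C, with nonspecific binding defined by 0.5 μM BF2846. Samples were GF/C-filtered and scintillation-counted, in triplicate. Bound radioligand was expressed as % of total binding and tested by one-way ANOVA.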

A further assay deals with Aβ42 fibrils (Homo sapiens, UniProt P05067). In words: Competition binding assay against [^3H]BF2846. The essentials: (§1)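 Fibrils (α-synuclein 50 nM; Aβ42 100 nM) incubated with 3 nM [³H]BF2846 and varying concentrations of test compound in 50 mM Tris-HCl pH 7.4, 1 h at 37 °C. Nonspecific binding was defined with 0.5 μM unlabeled BF2846, and fibril-free filter blanks were run. Samples were GF/C-filtered, washed with 10 mM Tris/150 mM NaCl and scintillation-counted after 12 h, in triplicate. Ki was obtained by nonlinear regression using radioligand Kd.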

The target in assay [2] is T1, α-synuclein fibrils. In words: Competition binding assay against [^3H]BF2846. The essentials: as §1

Aβ42 fibrils, sequence (P05067 672-713 limits assumed): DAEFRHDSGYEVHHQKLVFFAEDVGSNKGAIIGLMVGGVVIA

On to `COc1ccc(C(=O)Nc2cc(-c3ccc(Br)cc3)no2)cc1` [Compound 15, N-(3-(4-bromophenyl)isoxazol-5-yl)-4-methoxybenzamide], for which the inhibition at 0.1 µM on α-synuclein fibrils [1] worked out at 80%. In addition, the Ki on Aβ42 fibrils came out at 36.1 nM; on α-synuclein fibrils [2], 11 nM.

On α-synuclein fibrils [2], `COc1ccc(C(=O)Nc2cc(-c3ccc(I)cc3)no2)cc1` [Compound 21, N-(3-(4-iodophenyl)isoxazol-5-yl)-4-methoxybenzamide] gave a Ki of 3.6 nM.
